Results as given in ChEMBL document CHEMBL4400554, “Ketamine esters and amides as short-acting anaesthetics: Structure-activity relationships for the side-chain” (Bioorg Med Chem, 2019).

How the values were obtained:
[1] = system: Rattus norvegicus; experiment: Analgesic activity in Sprague-Dawley rat assessed as minimal dose for loss of pedal withdrawal reflex at 20 mg/kg/min followed by dose reduction to 6.7 mg/kg/min dosed via infusion; type: functional; conditions: read-out: MED
Summary of the method: (§1)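 Rats (230 to 320g) restrained; drug at 10mg/ml infused via marginal tail vein cannula by syringe driver at 20 mg/kg/min until loss of righting reflex and PWR=1. Rate then cut to 6.7 mg/kg/min and titrated up-and-down for 10 min. PWR scored each minute by 1 s firm digital pressure on forepaw. Three rats per study, ketamine as within-group control, randomised order, ≥4 h between runs.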

[2] = system: Rattus norvegicus; experiment: Short-acting anaesthetic activity in Sprague-Dawley rat assessed as dose causing loss of righting reflex at 20 mg/kg/min followed by dose reduction to 6.7 mg/kg/min dosed via infusion; type: functional; summary of the method: as §1
[3] = system: Rattus norvegicus; experiment: Short-acting anaesthetic activity in Sprague-Dawley rat assessed as time for return of righting reflex after infusion stopped at 20 mg/kg/min followed by dose reduction to 6.7 mg/kg/min dosed via infusion; type: functional
Summary of the method: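 Rats (230 to 320g) given tail-vein infusion of drug at 10mg/ml, 20 mg/kg/min until LORR and PWR=1, then 6.7 mg/kg/min titrated up-and-down to hold dorsal recumbency and PWR=1 to 10 min before stopping. Time from cessation to return of righting reflex recorded. Three rats per study, ketamine as own control, randomised order, ≥4 h recovery.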

[4] = target: Glutamate NMDA receptor; experiment: Displacement of [3H] MK-801 from NMDA glutamate ion channel in Wistar rat brain membranes (minus cerebellum) after 3 hrs by scintillation counting analysis; type: cell membranes
Summary of the method: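 Radioligand binding in Wistar rat brain (minus cerebellum) preparations with MK-801 as ligand.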

[5] = target: Glutamate [NMDA] receptor; experiment: Binding affinity to NMDA receptor (unknown origin); type: protein-complex assay, Homo sapiens
Summary of the method: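 Radioligand binding on Wistar rat brain (minus cerebellum) preparations, MK-801 as ligand, in 5 mM Tris-acetate buffer pH 7.4, 3 h at 25°C; IC50 in µM.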

Structure (SMILES) | minimal effective dose [1] [mg/kg] | EC [2] [mg/kg] | Time [3] [s] | IC50 [4] [µM] | Ki [5] [µM]
CNC(=O)CCCCNC1(c2ccccc2Cl)CCCCC1=O (stereo not drawn) | > 200 | 83 | 125 | 77 | 
CCOC(=O)CCOCCNC1(c2ccccc2Cl)CCCCC1=O (stereo not drawn) | > 200 | >200 |  | 87 | 
CN(C)C(=O)CCCCNC1(c2ccccc2Cl)CCCCC1=O (stereo not drawn) | > 200 | >200 |  | > 1000 | 
CCOC(=O)C(C)CCCNC1(c2ccccc2Cl)CCCCC1=O (stereo not drawn) | 55 | 50 | 260 | 107 | 
O=C1CCCCC1(NCCCN1CCCCC1)c1ccccc1Cl (stereo not drawn) | 130 | 67 | 556 | 41 | 
COC(=O)COCCNC1(c2ccccc2Cl)CCCCC1=O (stereo not drawn) | > 200 | >200 |  | 13 | 
CC(C)NC(=O)CCNC1(c2ccccc2Cl)CCCCC1=O (stereo not drawn) | > 200 | 82 | 82 | 58 | 
COC(=O)CCCCCNC1(c2ccccc2Cl)CCCCC1=O (stereo not drawn) | > 200 | >200 |  | 44 | 
COC(=O)CCCCNC1(c2ccccc2Cl)CCCCC1=O (stereo not drawn) | 44 | 34 | 99 | 3 | 
COCCOC(=O)CCCCNC1(c2ccccc2Cl)CCCCC1=O (stereo not drawn) | > 200 | >200 |  | 19 | 
COC(=O)CCCCCCNC1(c2ccccc2Cl)CCCCC1=O (stereo not drawn) | > 200 | >200 |  | 51 | 
CNC(=O)CCNC1(c2ccccc2Cl)CCCCC1=O (stereo not drawn) | > 200 | 58 | 85 | 73 | 
O=C(CCNC1(c2ccccc2Cl)CCCCC1=O)Oc1ccccc1 (stereo not drawn) | > 200 | >200 |  | 73 | 
CCNC(=O)CCNC1(c2ccccc2Cl)CCCCC1=O (stereo not drawn) | 139 | 112 | 237 | 935 | 
CNC1(c2ccccc2Cl)CCCCC1=O (stereo not drawn) [KETAMINE] | 28 | 23 | 1075 | 0.7 | 1.9
CCS(=O)(=O)CCNC1(c2ccccc2Cl)CCCCC1=O (stereo not drawn) | > 200 | >200 |  | > 1000 | 
COC(=O)CNC1(c2ccccc2Cl)CCCCC1=O (stereo not drawn) | > 200 | >200 |  | 308 | 
CC(C)OC(=O)CNC1(c2ccccc2Cl)CCCCC1=O (stereo not drawn) | > 200 | >200 |  | 45 | 
COC(=O)C(C)(C)CCCNC1(c2ccccc2Cl)CCCCC1=O (stereo not drawn) | > 200 | 52 | 580 | 125 | 
NC(=O)CCNC1(c2ccccc2Cl)CCCCC1=O (stereo not drawn) | > 200 | >200 |  | 500 | 
CC(C)OC(=O)CCNC1(c2ccccc2Cl)CCCCC1=O (stereo not drawn) | 37 | 33 | 83 | 134 | 
CN(C)C(=O)CCNC1(c2ccccc2Cl)CCCCC1=O (stereo not drawn) | 113 | 110 | 623 | 416 | 
